≈ marks a conversion by molar mass, not a printed value.
Experiments:
Format in all cases: functional
HUVEC [1] = assay: In vitro anti-proliferative activity against human umbilical vein endothelial cells at 5 uM.; details: for inhibition of growth at 5 µM: Homo sapiens, HUVEC, read-out: GI
HUVEC [2] = assay: Anti-proliferative activity against human umbilical vein endothelial cells (HUVECs)
Outline: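 HUVECs seeded at 1500 cells/well and cultured 24 h at 37 °C, then exposed to a dose-response series of compound for 24 h. Proliferation was read as ³H-thymidine incorporation by scintillation proximity assay. GI₅₀ was taken from plots of percent-of-control ³H-thymidine uptake versus compound concentration.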

Bos taurus = species on record: Bos taurus; assay: Anti-proliferative activity against calf endothelial cells; details: endothelial cell

How did the inhibition of growth at 5 µM (HUVEC [1]) turn out when `CCSCCC(N)C(O)C(=O)Nc1ccc(NC(=O)/C=C/c2ccccc2)cc1` (single isomer, unassigned) was run?
Its inhibition of growth at 5 µM is 48%.

Which inhibition of growth at 5 µM (HUVEC [1]) does the source give for `CCSCC[C@@H](N)[C@H](O)C(=O)Nc1ccc(NC(=O)/C=C/c2cc(OC)c(OC)c(OC)c2)cc1` here?
Its inhibition of growth at 5 µM is 89%.

Which inhibition of growth at 5 µM (HUVEC [1]) does the source give for `CCSCC[C@@H](N)[C@H](O)C(=O)Nc1ccccc1` here?
Its inhibition of growth at 5 µM is 0%.

With `CCSCCC(N)C(O)C(=O)Nc1ccc(NC(=O)/C=C/c2ccc(OC)cc2)cc1` (single isomer, unassigned) as the compound, how does the inhibition of growth at 5 µM (HUVEC [1]) read?
The inhibition of growth at 5 µM was 43%.

Which results are given for `CCOc1ccc(/C=C/C(=O)Nc2ccc(NC(=O)[C@@H](O)[C@H](N)CC3CCCCC3)cc2)cc1`?
GI50 (HUVEC [2]; Homo sapiens, HUVEC): 1 µM; inhibition of growth at 5 µM (HUVEC [1]): > 98%

For `CCOc1ccc(CCC(=O)Nc2ccc(NC(=O)[C@@H](O)[C@H](N)CC3CCCCC3)cc2)cc1`, which inhibition of growth at 5 µM (HUVEC [1]) is on record?
The inhibition of growth at 5 µM was 42%.

For `COc1cc(/C=C/C(=O)O[C@@H]2CC[C@]3(CO3)[C@@H]([C@]3(C)O[C@H]3CCC=C(C)C)[C@@H]2OC)cc(OC)c1OC`, which IC50 (Bos taurus) is on record?
Its IC50 is 3e-05 ng/mL (≈ 5.81e-05 nM).

With `COc1cc(NC(=O)[C@@H](O)[C@H](N)CC2CCCCC2)ccc1NC(=O)/C=C/c1cc(OC)c(OC)c(OC)c1` as the compound, how does the GI50 (HUVEC [2]; Homo sapiens, HUVEC) read?
Its GI50 is 1.2 µM.

What about the inhibition of growth at 5 µM (HUVEC [1]) of the same compound?
The inhibition of growth at 5 µM was over 98%.

How did the inhibition of growth at 5 µM (HUVEC [1]) turn out when `CCSCC[C@@H](N)[C@H](O)C(=O)Nc1ccc(NC(=O)c2cc(OC)c(OC)c(OC)c2)cc1` (single isomer, unassigned) was run?
The inhibition of growth at 5 µM was 20%.

For `CCOc1ccc(/C=C/C(=O)Nc2ccc(NC(=O)C(O)C(N)CCSCC)cc2)cc1` (single isomer, unassigned), which inhibition of growth at 5 µM (HUVEC [1]) is on record?
Its inhibition of growth at 5 µM is 91%.

Which results are given for `COc1cc(/C=C/C(=O)Nc2ccc(NC(=O)[C@@H](O)[C@H](N)CCc3ccccc3)cc2)cc(OC)c1OC`?
GI50 (HUVEC [2]; Homo sapiens, HUVEC): 0.85 µM; inhibition of growth at 5 µM (HUVEC [1]): > 98%

Which inhibition of growth at 5 µM (HUVEC [1]) does the source give for `COc1cc(/C=C/C(=O)NC2CCC(NC(=O)[C@@H](O)[C@H](N)CCc3ccccc3)CC2)cc(OC)c1OC` (some centres not stated) here?
Its inhibition of growth at 5 µM is 46%.

For `CCOc1ccc(/C=C/C(=O)Nc2ccc(NC(=O)[C@@H](O)[C@H](N)CCc3ccccc3)cc2)cc1`, which GI50 (HUVEC [2]; Homo sapiens, HUVEC) is on record?
Its GI50 is 1.8 µM.

And the inhibition of growth at 5 µM (HUVEC [1])?
Its inhibition of growth at 5 µM is over 98%.

`CCSCC[C@@H](N)[C@H](O)C(=O)Nc1ccc(NC(=O)c2ccc(OC)cc2)cc1` (single isomer, unassigned) was tested. Which inhibition of growth at 5 µM (HUVEC [1]) did it give?
Its inhibition of growth at 5 µM is 15%.

Which results are given for `COc1cc(/C=C/C(=O)Nc2ccc(NC(=O)[C@@H](O)[C@H](N)CC3CCCCC3)cc2C)cc(OC)c1OC`?
GI50 (HUVEC [2]; Homo sapiens, HUVEC): 1.8 µM; inhibition of growth at 5 µM (HUVEC [1]): > 98%

What does the source list for `COc1cc(/C=C/C(=O)Nc2ccc(NC(=O)[C@@H](O)[C@H](N)CCc3ccccc3)c(C)c2)cc(OC)c1OC`?
GI50 (HUVEC [2]; Homo sapiens, HUVEC): 2.3 µM; inhibition of growth at 5 µM (HUVEC [1]): 92%

Which results are given for `COc1cc(/C=C/C(=O)Nc2ccc(NC(=O)[C@@H](O)[C@H](N)CC3CCCCC3)cc2)cc(OC)c1OC` (stereo in doubt)?
GI50 (HUVEC [2]): 2 µM; growth inhibition (GI) (HUVEC [1]): 96%

Which GI50 (HUVEC [2]) does the source give for `COc1cc(/C=C/C(=O)Nc2ccc(NC(=O)[C@@H](O)[C@H](N)CC3CCCCC3)cc2)cc(OC)c1OC` (stereo in doubt; 11) here?
The GI50 was 0.67 µM.

What about the inhibition of growth at 5 µM (HUVEC [1]) of the same compound?
Its inhibition of growth at 5 µM is over 98%.

`COc1cc(/C=C/C(=O)NC2CCC(NC(=O)[C@@H](O)[C@H](N)CC3CCCCC3)CC2)cc(OC)c1OC` (some centres not stated) was tested. Which inhibition of growth at 5 µM (HUVEC [1]) did it give?
The inhibition of growth at 5 µM was 52%.

`COc1cc(/C=C/C(=O)Nc2ccc(NC(=O)[C@@H](O)[C@H](N)CCC3CCCCC3)cc2)cc(OC)c1OC` was tested. Which GI50 (HUVEC [2]; Homo sapiens, HUVEC) did it give?
The GI50 was 0.8 µM.

What about the inhibition of growth at 5 µM (HUVEC [1]) of the same compound?
The inhibition of growth at 5 µM was over 98%.

Which GI50 (HUVEC [2]; Homo sapiens, HUVEC) does the source give for `COc1cc(NC(=O)/C=C/c2cc(OC)c(OC)c(OC)c2)ccc1NC(=O)[C@@H](O)[C@H](N)CCc1ccccc1` here?
Its GI50 is 0.7 µM.

And the inhibition of growth at 5 µM (HUVEC [1])?
The inhibition of growth at 5 µM was over 98%.

`COc1cc(/C=C/C(=O)Nc2ccc(NC(=O)[C@@H](O)[C@H](N)Cc3ccccc3)cc2)cc(OC)c1OC` was tested. Which inhibition of growth at 5 µM (HUVEC [1]) did it give?
The inhibition of growth at 5 µM was 93%.
